Measured values published in ChEMBL document CHEMBL1155524, “Bis-azaaromatic quaternary ammonium salts as ligands for the blood-brain barrier choline transporter” (Bioorg Med Chem Lett, 2010).
pKi: −log10 of the molar value.

experiment: Binding affinity to blood-brain barrier choline transporter in rat brain assessed as inhibition of [3H]choline uptake; type: tissue-based
How it was run: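 In situ rat brain perfusion (Takasato method, Allen and Smith modification). Analog co-perfused at a single concentration, with brain uptake of [3H]-choline measured. Ki is the analog concentration inhibiting 50% of [3H]-choline uptake into brain, derived from the single-concentration inhibition. n = 4–6 animals. Ki values compared by ANOVA with Bonferroni multiple comparisons test.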

Question: With `c1ccc2c[n+](CCCCCCCCCCCC[n+]3ccc4ccccc4c3)ccc2c1` as the compound, how does the pKi read?
Answer: The pKi was 4.66.

Question: With `c1ccc2c[n+](CCCCCCCCCC[n+]3ccc4ccccc4c3)ccc2c1` as the compound, how does the pKi read?
Answer: Its pKi is 5.00.

Question: With `Cc1ccc[n+](CCCCCCCCCCC[n+]2cccc(C)c2)c1` as the compound, how does the pKi read?
Answer: Its pKi is 4.44.

Question: With `Cc1cc[n+](CCC#Cc2ccc(C#CCC[n+]3ccc(C)cc3)cc2)cc1` as the compound, how does the pKi read?
Answer: Its pKi is 5.07.

Question: With `CCCCCCCC[n+]1cccc([C@@H]2CCCN2C)c1` as the compound, how does the pKi read?
Answer: Its pKi is 4.31.

Question: With `c1ccc2c[n+](CCCCCC[n+]3ccc4ccccc4c3)ccc2c1` as the compound, how does the pKi read?
Answer: The pKi was 4.54.

Question: With `Cc1ccc[n+](CCCC#Cc2cccc(C#CCCC[n+]3cccc(C)c3)c2)c1` as the compound, how does the pKi read?
Answer: Its pKi is 3.85.

Question: With `Cc1ccc[n+](CCCC#Cc2ccccc2C#CCCC[n+]2cccc(C)c2)c1` as the compound, how does the pKi read?
Answer: Its pKi is 3.50.

Question: With `Cc1ccc[n+](CCC#Cc2ccc(C#CCC[n+]3cccc(C)c3)cc2)c1` as the compound, how does the pKi read?
Answer: The pKi was 4.82.

Question: With `Cc1ccc[n+](CCCCCCCCC[n+]2cccc(C)c2)c1` as the compound, how does the pKi read?
Answer: Its pKi is 4.52.

Question: With `Cc1ccc[n+](CCCCCC[n+]2cccc(C)c2)c1` as the compound, how does the pKi read?
Answer: The pKi was 4.59.

Question: With `Cc1ccc[n+](CCCCCCCCCCCC[n+]2cccc(C)c2)c1` as the compound, how does the pKi read?
Answer: The pKi was 4.44.

Question: With `Cc1ccc[n+](CCCCCCCC[n+]2cccc(C)c2)c1` as the compound, how does the pKi read?
Answer: Its pKi is 4.62.

Question: With `Cc1ccc[n+](CCCCCCCCCC[n+]2cccc(C)c2)c1` as the compound, how does the pKi read?
Answer: Its pKi is 4.66.

Question: With `Cc1cc[n+](CCC#Cc2ccc(C#CCC[n+]3ccc(C)c(C)c3)cc2)cc1C` as the compound, how does the pKi read?
Answer: The pKi was 5.08.

Question: With `C(#Cc1ccc(C#CCC[n+]2ccc3c(c2)CCCC3)cc1)CC[n+]1ccc2c(c1)CCCC2` as the compound, how does the pKi read?
Answer: The pKi was 5.27.

Question: With `Cc1cc(C)c[n+](CCC#Cc2ccc(C#CCC[n+]3cc(C)cc(C)c3)cc2)c1` as the compound, how does the pKi read?
Answer: The pKi was 5.13.

Question: With `C[N+](C)(C)CCO` [CHOLINE] as the compound, how does the pKi read?
Answer: The pKi was 4.39.
